Here are results for five substances from PMC4157762 (Bioconjugate Chemistry, 2014).

The nature of one series: Dynamic light scattering. The settings on record: DLS at stock concentration, 15 measurements, regularization fit. In kind it is physicochemical. The essentials: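 Samples were spun 15 min at 18 000 g and measured at stock concentration at 100% laser power until intensity readings were consistent. 15 measurements per sample gave the size distribution by regularization fit. Effective radius and aggregation by intensity and by mass were reported. Controls were maleimide-capped XTEN (negative) and BSA (positive), with BSA re-measured after 10 min at 80 °C and 5 min on ice.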

A further series deals with HIV-1Ba-L. The experiment in a line: In vitro antiviral MAGI assay. In kind it is cell-based. Particulars: read-out: IC50 for inhibition of virus replication, MAGI CCR5 cells, 48 h, β-galactosidase read-out (Gal-screen), triplicate. The essentials: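 MAGI CCR5 cells are HeLa-derived, express CXCR4, CD4 and CCR5, and carry an HIV-1 LTR–β-galactosidase reporter. Cells were plated at 1 × 10^4 per well and adhered overnight at 37 °C. Medium was replaced with the compound range (up to 10 nM), then HIV-1Ba-L was added. After 48 h, lysates were read with Gal-screen and expressed as % of the no-compound blank. Tested in triplicate with unmodified-peptide and capped-XTEN controls.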

Series [1] is classed as physicochemical. Particulars: as E13; dimer peak of the precursor before conjugation. The essentials:
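Vydac C4 column (5 μm, 300 Å, 4.6 × 150 mm), ambient temperature, 1 mL/min. Equilibrated at 5% B, then a linear gradient of 5–50% B over 45 min. 20 μg protein injected. Absorbance read at 214 nm. The thiol-XTEN precursor was run before conjugation.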

For series [2] the following is noted: dosed in rats; cited from earlier work.

As usually defined, the IC50 is the point on the concentration scale where inhibition reaches its midpoint.

Take “BSA (heat treated): heat-treated BSA, positive control for aggregation in DLS”: in “Dynamic light scattering”, the aggregation by intensity is recorded as 92.2% and the aggregation by mass turned out to be 28%.

In the case of “BSA (not heat treated): BSA (Fermentas), DLS control before heat treatment”, in “Dynamic light scattering”, the aggregation by intensity is on record as 0% and the aggregation by mass was found to be 0%.

As for Enfuvirtide, the IC50 with HIV-1Ba-L turned out to be 0.38 nM.

“SAGSPTPGTSESATPESGPGSEPATSGSETPGTSESATPESGPGSEPATSGSETPGTSESATPESGPGTSTEPSEGSAPGTSESATPESGPGSPAGSPTSTEEGSPAGSPTSTEEGSPAGSPTSTEEGTSESATPESGPGTSTEPSEGSAPGTSESATPESGPGSEPATSGSETPGTSESATPESGPGSEPATSGSETPGTSESATPESGPGTSTEPSEGSAPGSPAGSPTSTEEGTSESATPESGPGSEPATSGSETPGTSESATPESGPGSPAGSPTSTEEGSPAGSPTSTEEGTSTEPSEGSAPGTSESATPESGPGTSESATPESGPGTSESATPESGPGSEPATSGSETPGSEPATSGSETPGSPAGSPTSTEEGTSTEPSEGSAPGTSTEPSEGSAPGSEPATSGSETPTAEAAGCGTAEAASASR [XTEN-1]”: in series [1], the “C4 RPC retention time of suspected disulfide-bonded dimer” value was found to be 21.2 min.

Take enfuvirtide: the half-life in rats in series [2] is 2.8 h.
